In the library only some 0.73% were active in any assay of this set; here they are far more common.
Tn6 DDE FP: inhibitors of Tn6 peptide binding to fibrin DD(E), primary screen, biochemical, fluorescence polarization, human fibrin, Tn6 probe. inhibition, % at 8.3 µM. hit rate 0.21% among 370,000. AID 720509, 2013. Fibrin DD(E) TRITC-Tn6 fluorescence polarization displacement. Fibrinogen beta chain (Homo sapiens), P02675;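 active means inhibition above a per-campaign cutoff: mean of compounds within control limits plus 3 SD, cut at about 15% in these data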;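 further: 0% = median of all compound wells on the plate and 100% = blocking peptide control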
Target sequence (P02675 whole entry, looked up): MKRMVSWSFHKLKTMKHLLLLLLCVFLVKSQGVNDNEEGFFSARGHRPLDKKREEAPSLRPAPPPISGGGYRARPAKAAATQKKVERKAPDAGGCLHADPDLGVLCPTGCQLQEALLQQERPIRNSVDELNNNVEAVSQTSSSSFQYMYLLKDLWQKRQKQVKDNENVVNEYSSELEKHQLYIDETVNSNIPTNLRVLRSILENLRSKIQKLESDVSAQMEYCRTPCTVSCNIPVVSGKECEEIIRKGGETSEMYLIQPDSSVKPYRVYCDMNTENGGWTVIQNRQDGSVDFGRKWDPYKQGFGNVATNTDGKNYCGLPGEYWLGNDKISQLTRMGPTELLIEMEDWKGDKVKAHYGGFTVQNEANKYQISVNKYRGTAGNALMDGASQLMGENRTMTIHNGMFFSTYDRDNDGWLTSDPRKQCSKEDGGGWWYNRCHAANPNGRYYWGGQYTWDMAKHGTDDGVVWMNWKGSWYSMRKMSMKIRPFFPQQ
LANA DNA inh: inhibitors of KSHV C-LANA binding to DNA, primary screen, biochemical, fluorescence polarization, FAM-LBS DNA, MBP-C-LANA, single point. Kaposi's sarcoma herpesvirus LANA C-terminal domain (residues 932-1162) DNA binding. inhibition, % at 9 µM. hit rate 0.078% among 340,000;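 active means highest replicate inhibition at or above 60% at 9 µM, even if other replicates fall short; inactive means all replicates below 60% inhibition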;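 further: 0% = neutral control wells and 100% = 4 µM acridine orange control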
cardiac RTF act: cardiac RTF calcium sensitivity activators, primary screen, biochemical, IANBD-TnC fluorescence, EC20 calcium. hit rate 0.24% among 340,000. IANBD-labeled TnC RTF fluorescence at EC20 calcium; 0% EC20 calcium, 100% full calcium. activation, % at 7.2 µM. AID 493008, 2010;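 active means activation above the mean over all tested compounds plus 3 SD, cut at about 30% in these data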;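 further: rise in fluorescence read as greater calcium sensitivity of cardiac thin filaments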
Keap1 Nrf2 FP: Keap1-Nrf2 protein-protein interaction inhibitors, primary screen, biochemical, fluorescence polarization, single point; hit rate 0.15% among 340,000; Kelch-like ECH-associated protein 1 (Homo sapiens), Q14145; Keap1 Kelch-Nrf2 peptide fluorescence polarization, 1536-well; AID 504523, 2011; inhibition, % at 9.4 µM; in the data active means inhibition above about 12%;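 further: human Keap1 Kelch domain with fluorescein labeled Nrf2 9mer peptide probe; 0% = neutral control wells and 100% = peptide positive control; higher means more block of Keap1 binding to Nrf2 peptide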
Tn7 DDE FP: inhibitors of Tn7 peptide binding to fibrin DD(E), primary screen, biochemical, fluorescence polarization, human fibrin, Tn7 probe | FP displacement of FITC-Tn7 peptide from fibrin DD(E); 0% = median of compound wells per plate | Fibrinogen beta chain (Homo sapiens), P02675 | inhibition, % at 8.3 µM | AID 720508, 2013 | hit rate 0.13% among 370,000;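 active means inhibition above the mean of compounds falling within the control limits plus 3 SD of them, cut at about 14% in these data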;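 further: 0% = plate median of compound wells and 100% = 10 µM Aha-Tn7 peptide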
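Assay system: human fibrin DD(E). Input: DD(E) 2 µM final. Medium: Tris buffer with calcium and detergent, pH 7.8. Compound dosing: single point at 8.3 µM. Timing: 10 min plus 3 h, room temperature. Technique: fluorescence polarization of the labelled Tn7 tracer. Read-out: percent inhibition. Replicates: singlicate testing.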
Cardiac RTF inh: cardiac RTF calcium sensitivity inhibitors, primary screen, biochemical, IANBD-TnC fluorescence, EC70 calcium; hit rate 0.12% among 340,000; IANBD-labeled cardiac RTF, Ca2+ fluorescence; inhibition, % at 7.15 µM; AID 493244, 2011;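 active means inhibition above the mean inhibition of all tested compounds plus 3 SD, cut at about 17% in these data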;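 further: assay run at fixed EC70 calcium of 1.6 mM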
Active calls of the source: *; i = inactive; nt = no result shown; + = active, no number.

SMILES | Tn6 DDE FP | LANA DNA inh | cardiac RTF act | Keap1 Nrf2 FP | Tn7 DDE FP | Cardiac RTF inh
CCN1C(=O)/C(=C/C=C2/CCCN2C)OC1=S | 2.2 | -2.5 | 32.5* | -16.6 | -7.1 | -38.2
CCOC(=O)/C(C#N)=C\C=C1C=CN(C)C=C1 | -9.0 | -42.6 | 58.6* | -142.7 | -27.4 | -76.4
N=c1n(Cc2ccccc2)c2ccccc2n1CC(O)c1ccco1 (centres undefined) | 4.3 | 22.0 | 39.8* | -0.4 | -2.4 | -56.9
NC(=O)c1cc[n+](CC2=C(C(=O)O)N3C(=O)[C@@H](NC(=O)C(c4ccccc4)S(=O)(=O)[O-])[C@H]3SC2)cc1 (some centres undefined) | nt | 102.4* | -8.7 | 23.2* | nt | 8.0
Cc1ccc(C2=N/C(=C\c3coc4ccccc4c3=O)C(=O)O2)cc1 | -4.2 | nt | nt | nt | 0.0 | nt
COC(=O)/C=C1\SC(=Nc2ccc(Cl)c(Cl)c2)NC1=O | -6.8 | -1.2 | 0.8 | -1.8 | 0.1 | 1.6
CCCCNC(=O)COC(=O)c1c2c(nc3ccccc13)/C(=C\c1cccs1)CC2 | -13.5 | 2.6 | 36.6* | -3.7 | 2.6 | -10.5
CN1CCCN(c2cc(-c3ccc4ccccc4c3)nc3ccnn23)CC1 | 8.4 | nt | nt | nt | -8.7 | nt
Cc1cccc(Nc2nc(N)c([N+](=O)[O-])c(NCc3ccccc3)n2)c1 | -5.2 | nt | nt | + | 0.2 | nt
NS(=O)(=O)c1ccc(N=Nc2c(O)c(C(=O)O)cc3ccccc23)cc1 | -14.2 | -1.3 | 1.7 | 0.4 | 8.8 | -3.2
Cc1cccc(OCC(=O)NCc2ccccc2)c1 | 1.0 | 0.2 | 3.4 | -3.4 | -9.0 | 1.3
CCOc1ccc(NC(=O)[C@@H](NC(=O)c2ccccc2Br)C(C)C)cc1 | -1.6 | -0.2 | -3.4 | -5.3 | 5.3 | -0.9
COc1ccc(CCNC(=O)c2ccc(OC)c(OC)c2)cc1OC | -2.0 | -1.5 | -3.6 | -1.3 | -0.7 | -5.9
COc1ccc(NC(=O)CCN2CCCCC2)cc1 | 1.2 | 0.9 | -1.3 | -3.1 | 7.8 | -0.4
CS(=O)(=O)c1ccc(Cl)c(NC(=O)COC(=O)c2ccc(F)cc2Cl)c1 | 1.5 | 71.5* | 0.7 | 1.4 | -10.7 | -4.8
NC(=O)C1CCN(C(=O)COc2ccc3c(c2)oc(=O)c2ccccc23)CC1 | -6.5 | 3.2 | -6.3 | 1.5 | -7.9 | 6.4
Cc1ccc(CNC(=O)c2c(-c3ccccc3Cl)noc2C)cc1 | -4.2 | -1.3 | -1.1 | 1.3 | 0.3 | 1.4
CCCN1C(=O)/C(=C/C=C2\N(CC)c3ccccc3C2(C)C)SC1=S | -6.2 | -0.6 | 52.0* | -45.7 | -1.3 | -68.7
CCN(CC)c1ccc2cc(-c3nc4ccccc4n3C)c(=O)oc2c1 | 3.6 | 4.2 | 102.3* | -5.9 | 1.4 | -188.2
COc1ccc(-c2c(S(=O)(=O)c3ccccc3)cnn2-c2ccccc2)cc1 | -0.6 | 0.4 | 1.9 | -6.3 | -4.3 | 1.3
O=C(CC1C=CCC1)OCCN1CCN(C2CN(Cc3cn(Cc4ccccc4Cl)nn3)S(=O)(=O)C2)CC1 (centres undefined) | 2.5 | nt | nt | nt | 1.7 | nt
O=C(Nc1ccc(S(=O)(=O)Nc2nccs2)cc1)C1CC(=O)N(c2ccc(Cl)cc2)C1 (centres undefined) | 4.3 | 1.8 | 2.8 | 1.8 | 2.3 | 0.5
COc1ccc(C(=O)c2sc3nc(C)cc(-c4cccs4)c3c2N)cc1OC | 2.3 | 26.1 | 44.5* | 4.9 | -1.0 | -56.6
CCN1/C(=C/C=C/c2sc3ccccc3[n+]2CC)Sc2ccccc21 | nt | -13.7 | 18.9 | -72.6 | nt | -7.0
O=S1(=O)c2ccc(Br)cc2OC[C@@H](c2ccccc2)N1Cc1cn(CCC2OCCCO2)nn1 | 6.8 | nt | nt | nt | 0.0 | nt
CN(C)c1ccc(/C=C/C(=O)c2ccc(O)cc2)cc1 | -7.2 | -20.3 | 71.7* | -97.3 | -63.6 | -118.7
